Test system: U2OS
Test: Multiplex assay against U2OS
Format: toxicity, cell-based
Settings: human
Summary of the method: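 Tubulin, mitochondrial-mass and membrane-permeability phenotypes are per cents of healthy-nucleus cells. Cells were gated by CellPathfinder machine learning into Hoechst high-intensity objects or normal cells, normal cells into healthy, pyknosed or fragmented nuclei, and pyknosed cells into mitotic or apoptotic. Before that, live cells stained at seeding with Hoechst33342, BioTracker Green Microtubule Cytoskeleton Dye, MitoTracker Red and Annexin V Alexa Fluor 680 were imaged on a CQ1 microscope at 37°C and 5% CO2 after compound addition.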

[1] = 24 h, 1 µM, compound concentration 1 uM, replicate 2
[2] = 24 h, 10 µM, compound concentration 10 uM, replicate 1
[3] = 24 h, 10 µM, compound concentration 10 uM, replicate 2
[4] = 48 h, 1 µM, compound concentration 1 uM, replicate 1
[5] = 48 h, 1 µM, compound concentration 1 uM, replicate 2
[6] = 48 h, 10 µM, compound concentration 10 uM, replicate 1
[7] = 48 h, 10 µM, compound concentration 10 uM, replicate 2

In the case of `CC(C)c1cc(Nc2nc(N3CCC[C@H](N)C3)ncc2C(N)=O)cc(C(C)C)n1`, the “Population Mitotic Cells (%)” value [1] is reported as 73%, the “Population Normal (%)” value [1] is reported as 94% and the “Population Pyknosed Nuclei (%)” value [1] is reported as 20%. For the same compound, the “Population Tubulin-Different-Phenotype (%)” value [1] was 94%, the “Total Cell Count” value [1] was 77 and the “Population Apoptotic (%)” value [2] was 74%. For the same compound, the “Population Fragmented Nuclei (%)” value [2] was 32%, the “Population Hoechst High Intensity Objects (%)” value [2] was 9% and the “Population Membrane Permeable-Phenotype (%)” value [2] was 97%. The “Population Mitochondria Different-Phenotype (%)” value [2] was 100%, the “Population Mitotic Cells (%)” value [2] was 25% and the “Population Normal (%)” value [2] was 90%. The “Population Pyknosed Nuclei (%)” value [2] was 44%, the “Population Tubulin-Different-Phenotype (%)” value [2] was 97% and the “Total Cell Count” value [2] was 167. For the same compound, the “Population Apoptotic (%)” value [3] was 84%, the “Population Fragmented Nuclei (%)” value [3] was 23% and the “Population Healthy Nuclei (%)” value [3] was 23%. For the same compound, the “Population Hoechst High Intensity Objects (%)” value [3] was 17%, the “Population Membrane Permeable-Phenotype (%)” value [3] was 100% and the “Population Mitochondria Different-Phenotype (%)” value [3] was 90%. The “Population Mitotic Cells (%)” value [3] was 16%, the “Population Normal (%)” value [3] was 82% and the “Population Pyknosed Nuclei (%)” value [3] was 53%. The “Population Tubulin-Different-Phenotype (%)” value [3] was 100%, the “Total Cell Count” value [3] was 57 and the “Population Apoptotic (%)” value [4] was 54%. The “Population Fragmented Nuclei (%)” value [4] was 17%, the “Population Healthy Nuclei (%)” value [4] was 45% and the “Population Hoechst High Intensity Objects (%)” value [4] was 7%. For the same compound, the “Population Membrane Permeable-Phenotype (%)” value [4] was 26%, the “Population Mitochondria Different-Phenotype (%)” value [4] was 83% and the “Population Mitotic Cells (%)” value [4] was 45%. For the same compound, the “Population Normal (%)” value [4] was 92%, the “Population Pyknosed Nuclei (%)” value [4] was 37% and the “Population Tubulin-Different-Phenotype (%)” value [4] was 94%. The “Total Cell Count” value [4] was 249, the “Population Apoptotic (%)” value [5] was 52% and the “Population Fragmented Nuclei (%)” value [5] was 14%. The “Population Healthy Nuclei (%)” value [5] was 60%, the “Population Hoechst High Intensity Objects (%)” value [5] was 3% and the “Population Membrane Permeable-Phenotype (%)” value [5] was 46%. For the same compound, the “Population Mitochondria Different-Phenotype (%)” value [5] was 88%, the “Population Mitotic Cells (%)” value [5] was 47% and the “Population Normal (%)” value [5] was 96%. For the same compound, the “Population Pyknosed Nuclei (%)” value [5] was 25%, the “Population Tubulin-Different-Phenotype (%)” value [5] was 96% and the “Total Cell Count” value [5] was 86. The “Population Apoptotic (%)” value [6] was 89%, the “Population Fragmented Nuclei (%)” value [6] was 36% and the “Population Healthy Nuclei (%)” value [6] was 5%. For the same compound, the “Population Hoechst High Intensity Objects (%)” value [6] was 15%, the “Population Membrane Permeable-Phenotype (%)” value [6] was 100% and the “Population Mitochondria Different-Phenotype (%)” value [6] was 100%. For the same compound, the “Population Mitotic Cells (%)” value [6] was 10%, the “Population Normal (%)” value [6] was 84% and the “Population Pyknosed Nuclei (%)” value [6] was 58%. For the same compound, the “Population Tubulin-Different-Phenotype (%)” value [6] was 100%, the “Total Cell Count” value [6] was 155 and the “Population Apoptotic (%)” value [7] was 95%. For the same compound, the “Population Fragmented Nuclei (%)” value [7] was 34%, the “Population Healthy Nuclei (%)” value [7] was 9% and the “Population Hoechst High Intensity Objects (%)” value [7] was 26%. For the same compound, the “Population Mitotic Cells (%)” value [7] was 4%, the “Population Normal (%)” value [7] was 73% and the “Population Pyknosed Nuclei (%)” value [7] was 56%. For the same compound, the “Total Cell Count” value [7] was 56.

Reference: ChEMBL document CHEMBL4689842, “EUbOPEN Chemogenomics Library wave 1” (2021)
